Measurements reported in paper PMC2704382 (Cell, 2009).

Legend:
[1] = system: GSK3β; type: binding; settings: GST-tagged DISC1 fragments, purified His-tagged GSK3β, in vitro
[2] = system: GSK3β; assay: In vitro GSK3β kinase assay; type: biochemical; settings: 2 µM protein
[3] = system: AHPs; assay: AHP cell proliferation assay; type: cell-based; settings: 200 ng/ml in culture medium; cell numbers counted for 2 days; n=3
In short: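 Adult hippocampal progenitors transduced 2 days with GFP-expressing lentivirus (control, DISC1 shRNA or WT-hDISC1), then FACS-sorted on GFP. 2×10^4 cells seeded per well in medium with recombinant Wnt3a (200 ng/ml) or vehicle. Cells counted each day for 2 days; n=3.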

Molecule | Interaction with GSK3β [1] | Inhibition of GSK3β autophosphorylation [2] | Proliferation of AHPs [3]
DISC1 356–595: GST-tagged DISC1 protein fragment spanning residues 356–595 (protein, left off: GST, end not stated, kept) LKLQKCQEKVVEDGDYDTAETLRQRLEELEQEKGRLSWALPSQQPALRSFLGYLAAQIQVALHGATQRAGSDDPEAPLEGQLRTTAQDSLPASITRRDWLIREKQRLQKEIEALQARMSALEAKEKRLSQELEEQEVLLRWPGCDLMALVAQMSPGQLQEVSKALGETLTSANQAPFQVEPPETLRSLRERTKSLNLAVRELTAQVCSGEKLCSSLRRRLSDLDTRLPALLEAKMLALSG | strong interactions | started to inhibit | –
Wnt3a: recombinant Wnt3a protein (protein, UniProt P56704 19-352, looked up) Protein Wnt-3a: SYPIWWSLAVGPQYSSLGSQPILCASIPGLVPKQLRFCRNYVEIMPSVAEGIKIGIQECQHQFRGRRWNCTTVHDSLAIFGPVLDKATRESAFVHAIASAGVAFAVTRSCAEGTAAICGCSSRHQGSPGKGWKWGGCSEDIEFGGMVSREFADARENRPDARSAMNRHNNEAGRQAIASHMHLKCKCHGLSGSCEVKTCWWSQPDFRAIGDFLKDKYDSASEMVVEKHRESRGWVETLRPRYTYFKVPTERDLVYYEASPNFCEPNPETGSFGTRDRTCNVSSHGIDGCDLLCCGRGHNARAERRREKCRCVFHWCCYVSCQECTRVYDVHTCK | – | – | significantly stimulated
DISC1 221–355: GST-tagged DISC1 protein fragment spanning 221–355 (protein, UniProt Q9NRI5 221-355, looked up, fragment, GST tag) GERGEAEGCPPSREAESHCQSPQEMGAKAASLDGPHEDPRCLSRPFSLLATRVSADLAQAARNSSRPERDMHSLPDMDPGSSSSLDPSLAGCGGDGSSGSGDAHSWDTLLRKWEPVLRDCLLRNRRQMEVISLRL | – | started to inhibit | –
